From ChEMBL document CHEMBL4706544, “Discovery of 2-oxy-2-phenylacetic acid substituted naphthalene sulfonamide derivatives as potent KEAP1-NRF2 protein-protein interaction inhibitors for inflammatory conditions” (Eur J Med Chem, 2020)
Active and inactive are the calls of the source. The rule behind the calls is not given here.

What was measured:
Keap1/Nrf2 = Keap1/Nrf2 (Homo sapiens, UniProt Q14145)
Mus musculus [1] = test: Antiinflammatory activity in LPS-induced C57BL/6 mouse model assessed as reduction in IFNgamma production at 10 mg/kg, ip treated for 3 days measured 24 hrs post last dose by ELISA; type: functional, organism-based; conditions: time 4.0 day
In short: (§1)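 Female C57BL/6 mice (20 ± 2 g) got LPS 300 µg/kg IP, then 4 h later IP test compound (500 µL) daily for 3 days. Groups were saline control (n=3), LPS (n=8), LPS + 10 or 40 mg/kg (n=8 each) and LPS + dexamethasone 10 mg/kg IP (n=8). Sera were taken 24 h after the last dose, and IFN-γ, IL-1β, IL-6 and TNF-α were measured by ELISA kits.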

Mus musculus [2] = test: Antiinflammatory activity in LPS-induced C57BL/6 mouse model assessed as reduction in IL1beta production at 10 mg/kg, ip treated for 3 days measured 24 hrs post last dose by ELISA; type: functional, organism-based; conditions: time 4.0 day
In short: as §1

Mus musculus [3] = test: Antiinflammatory activity in LPS-induced C57BL/6 mouse model assessed as reduction in IL6 production at 10 mg/kg, ip treated for 3 days measured 24 hrs post last dose by ELISA; type: functional, organism-based; conditions: time 4.0 day
In short: as §1

Mus musculus [4] = test: Antiinflammatory activity in LPS-induced C57BL/6 mouse model assessed as reduction in TNFalpha production at 10 mg/kg, ip treated for 3 days measured 24 hrs post last dose by ELISA; type: functional, organism-based; conditions: time 4.0 day
In short: as §1

[5] = Apparent volume of distribution during terminal phase in Sprague-Dawley rat at 1 mg/kg, iv by LC-MS/MS analysis; type: ADME, organism-based; conditions: in vivo
In short: (§2)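 Six male SD rats (180–220 g) received 1 mg/kg IV in normal saline with cosolvent. Plasma was obtained by centrifugation at 4 °C and 2000 rpm for 10 min, stored near −80 °C, and analysed by LC-MS/MS.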

Mus musculus [6] = test: Antiinflammatory activity in ip dosed LPS-induced C57BL/6 mouse model assessed as reduction in IL1beta production treated for 3 days measured 24 hrs post last dose by ELISA; type: functional, organism-based; conditions: time 4.0 day
In short: as §1

RAW264.7 [7] = test: Antioxidant activity in LPS-induced mouse RAW264.7 cells assessed as restoration of GSH-Px activity at 10 uM measured after 12 hrs; type: functional, cell-based
In short: (§3)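 RAW 264.7 cells were pretreated with LPS 1 µg/mL for 6 h, then exposed to compound (1 or 10 µM) for a further 12 h. SOD activity (WST-8 kit), GSH-Px activity, MPO activity and the GSH/GSSG ratio were measured with commercial kits per the manufacturer's protocols. Data are mean ± SEM, n = 3 independent observations, one-way ANOVA.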

[8] = Half life in Sprague-Dawley rat at 1 mg/kg, iv by LC-MS/MS analysis; type: ADME, organism-based; conditions: in vivo
In short: as §2

Cytochrome P450 2C19 = Cytochrome P450 2C19 (Homo sapiens, UniProt P33261); test: Inhibition of CYP2C19 in human liver microsomes preincubated for 10 mins followed by NADPH addition by LC-MS/MS analysis; type: ADME
Mus musculus [9] = test: Antiinflammatory activity in ip dosed LPS-induced C57BL/6 mouse model assessed as reduction in IL6 production treated for 3 days measured 24 hrs post last dose by ELISA; type: functional, organism-based; conditions: time 4.0 day
In short: as §1

[10] = Cmax in Sprague-Dawley rat at 1 mg/kg, iv by LC-MS/MS analysis; type: ADME, organism-based; set-up: route intravenous, dose 1 mg/kg; conditions: in vivo
In short: as §2

RAW264.7 [11] = test: Antioxidant activity in mouse RAW264.7 cells assessed as reversal in LPS-induced increase of MPO activity measured after 12 hrs; type: functional, cell-based
In short: as §3

[12] = Half life in CD-1 rat liver microsomes preincubated for 5 mins followed by NADPH addition and measured after 45 mins by LC-MS/MS analysis; type: ADME, Microsome; conditions: time 50 min
In short: (§4)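 CD-1 male rat liver microsomes in PBS were shaken 10 min at 37 °C, then DMSO compound solution (0.1 mM) was added. Plates were preincubated 5 min at 37 °C before NADPH was added to start the reaction; the 0-min samples were quenched with acetonitrile first. Ice-cold acetonitrile stopped reactions at 5, 15, 30 and 45 min. Clozapine was the reference; supernatants were analysed by LC-MS/MS.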

[13] = AUC (0 to infinity) in Sprague-Dawley rat at 1 mg/kg, iv by LC-MS/MS analysis; type: ADME, organism-based; set-up: dose 1 mg/kg, route intravenous, time infinity; conditions: in vivo
[14] = AUC (0 to t) in Sprague-Dawley rat at 1 mg/kg, iv by LC-MS/MS analysis; type: ADME, organism-based; conditions: in vivo
[15] = Intrinsic clearance in CD-1 rat liver microsomes preincubated for 5 mins followed by NADPH addition and measured after 45 mins by LC-MS/MS analysis; type: ADME, Microsome; conditions: time 50 min
In short: as §4

Mus musculus [16] = test: Antiinflammatory activity in ip dosed LPS-induced C57BL/6 mouse model assessed as reduction in IFNgamma production treated for 3 days measured 24 hrs post last dose by ELISA; type: functional, organism-based; conditions: time 4.0 day
In short: as §1

Cytochrome P450 2C9 = Cytochrome P450 2C9 (Homo sapiens, UniProt P11712); test: Inhibition of CYP2C9 in human liver microsomes preincubated for 10 mins followed by NADPH addition by LC-MS/MS analysis; type: ADME
Cytochrome P450 1A2 = biological target: T1, Cytochrome P450 1A2 (Homo sapiens, UniProt P05177); test: Inhibition of CYP1A2 in human liver microsomes preincubated for 10 mins followed by NADPH addition by LC-MS/MS analysis; type: ADME
T1 sequence (P05177 whole entry): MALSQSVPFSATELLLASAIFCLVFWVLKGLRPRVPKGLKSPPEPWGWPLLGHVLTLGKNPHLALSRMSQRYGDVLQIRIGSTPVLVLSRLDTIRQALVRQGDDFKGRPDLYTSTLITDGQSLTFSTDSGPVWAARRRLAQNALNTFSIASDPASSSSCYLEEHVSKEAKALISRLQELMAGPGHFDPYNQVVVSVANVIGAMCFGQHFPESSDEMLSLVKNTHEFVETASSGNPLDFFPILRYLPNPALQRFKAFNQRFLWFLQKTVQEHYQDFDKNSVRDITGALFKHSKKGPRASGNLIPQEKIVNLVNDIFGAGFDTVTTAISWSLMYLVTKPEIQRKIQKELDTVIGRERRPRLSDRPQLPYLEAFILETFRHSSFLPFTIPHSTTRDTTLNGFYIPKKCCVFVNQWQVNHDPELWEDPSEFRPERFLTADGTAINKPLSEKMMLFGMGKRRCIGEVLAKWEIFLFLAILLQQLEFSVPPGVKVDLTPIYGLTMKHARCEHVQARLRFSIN

Cytochrome P450 3A4 = Cytochrome P450 3A4 (Homo sapiens, UniProt P08684); test: Inhibition of CYP3A4 in human liver microsomes preincubated for 10 mins followed by NADPH addition by LC-MS/MS analysis; type: ADME
RAW264.7 [17] = test: Antioxidant activity in LPS-induced mouse RAW264.7 cells assessed as restoration of GSH to GSSG ratio at 10 uM measured after 12 hrs; type: functional, cell-based
In short: as §3

RAW264.7 [18] = test: Antioxidant activity in LPS-induced mouse RAW264.7 cells assessed as restoration of SOD activity at 10 uM […]; type: functional, cell-based
Mus musculus [19] = test: Antiinflammatory activity in ip dosed LPS-induced C57BL/6 mouse model assessed as reduction in TNFalpha production treated for 3 days measured 24 hrs post last dose by ELISA; type: functional, organism-based; conditions: time 4.0 day
In short: as §1

RAW264.7 [20] = test: Antioxidant activity in mouse RAW264.7 cells assessed as inhibition of LPS-induced ROS generation at 10 uM measured after 12 hrs by CH2DCF-DA staining based fluorescence microscopic analysis; type: functional, cell-based
In short: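 RAW 264.7 cells were pretreated with LPS 1 µg/mL for 6 h, then given compound for 12 h. Cells were washed with PBS and stained with 10 µM c-H2DCF-DA for 20 min at 37 °C in the dark. ROS was imaged by live-cell fluorescence microscopy and quantified as mean fluorescence intensity. n = 3 independent observations, mean ± SEM.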

[21] = Hepatic clearance in CD-1 rat liver microsomes preincubated for 5 mins followed by NADPH addition and measured after 45 mins by LC-MS/MS analysis; type: ADME, Microsome
In short: as §4

Cytochrome P450 2D6 = Cytochrome P450 2D6 (Homo sapiens, UniProt P10635); test: Inhibition of CYP2D6 in human liver microsomes preincubated for 10 mins followed by NADPH addition by LC-MS/MS analysis; type: ADME
Cytochrome P450 2D6, sequence (P10635 whole entry): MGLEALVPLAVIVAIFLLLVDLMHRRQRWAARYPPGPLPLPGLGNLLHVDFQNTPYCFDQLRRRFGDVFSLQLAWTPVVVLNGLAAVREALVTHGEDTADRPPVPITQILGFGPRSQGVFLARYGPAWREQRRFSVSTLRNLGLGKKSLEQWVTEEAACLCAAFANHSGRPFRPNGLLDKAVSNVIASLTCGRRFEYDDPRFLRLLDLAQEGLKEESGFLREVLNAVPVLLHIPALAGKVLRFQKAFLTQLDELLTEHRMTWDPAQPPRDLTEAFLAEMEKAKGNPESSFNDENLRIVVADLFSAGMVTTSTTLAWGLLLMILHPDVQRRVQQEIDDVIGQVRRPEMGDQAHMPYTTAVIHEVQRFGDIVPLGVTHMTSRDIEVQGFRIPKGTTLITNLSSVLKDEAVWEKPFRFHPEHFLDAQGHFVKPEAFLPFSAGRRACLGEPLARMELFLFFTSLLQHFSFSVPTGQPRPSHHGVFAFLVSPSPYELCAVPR

Keap1/Nrf2, sequence (Q16236 whole entry): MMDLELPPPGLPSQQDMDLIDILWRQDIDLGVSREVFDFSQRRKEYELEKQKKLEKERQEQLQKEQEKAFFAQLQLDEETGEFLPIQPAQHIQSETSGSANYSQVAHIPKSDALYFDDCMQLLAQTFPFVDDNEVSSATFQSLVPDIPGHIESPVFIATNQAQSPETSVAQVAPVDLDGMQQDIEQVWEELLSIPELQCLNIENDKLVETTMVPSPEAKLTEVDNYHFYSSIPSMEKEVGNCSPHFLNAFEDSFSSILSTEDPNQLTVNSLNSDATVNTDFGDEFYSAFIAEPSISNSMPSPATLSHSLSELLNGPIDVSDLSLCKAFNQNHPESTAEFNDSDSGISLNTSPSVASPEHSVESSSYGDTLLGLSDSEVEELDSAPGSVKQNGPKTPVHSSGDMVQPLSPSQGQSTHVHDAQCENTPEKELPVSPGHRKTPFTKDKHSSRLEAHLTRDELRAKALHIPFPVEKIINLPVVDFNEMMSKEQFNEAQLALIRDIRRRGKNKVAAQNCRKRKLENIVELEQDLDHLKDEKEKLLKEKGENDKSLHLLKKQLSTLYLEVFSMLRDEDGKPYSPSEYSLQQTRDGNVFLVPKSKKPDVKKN
Keap1/Nrf2, sequence (Q14145 whole entry): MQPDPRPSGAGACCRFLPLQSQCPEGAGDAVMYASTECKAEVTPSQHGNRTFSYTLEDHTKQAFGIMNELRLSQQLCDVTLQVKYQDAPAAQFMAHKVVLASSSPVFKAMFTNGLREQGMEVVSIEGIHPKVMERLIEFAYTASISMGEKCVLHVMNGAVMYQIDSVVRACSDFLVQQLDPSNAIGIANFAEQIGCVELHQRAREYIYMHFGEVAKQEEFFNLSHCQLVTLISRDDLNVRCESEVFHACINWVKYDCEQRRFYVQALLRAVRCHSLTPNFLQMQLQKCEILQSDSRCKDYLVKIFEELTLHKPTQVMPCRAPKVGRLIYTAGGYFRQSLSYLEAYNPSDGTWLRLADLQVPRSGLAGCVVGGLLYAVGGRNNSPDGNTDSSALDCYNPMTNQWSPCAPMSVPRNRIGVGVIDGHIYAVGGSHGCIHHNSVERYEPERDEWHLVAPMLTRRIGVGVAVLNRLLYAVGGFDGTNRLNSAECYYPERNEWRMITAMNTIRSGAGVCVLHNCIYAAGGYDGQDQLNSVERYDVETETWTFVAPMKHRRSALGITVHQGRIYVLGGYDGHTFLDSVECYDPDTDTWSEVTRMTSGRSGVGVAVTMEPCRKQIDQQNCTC
Cytochrome P450 3A4, sequence (P08684 whole entry): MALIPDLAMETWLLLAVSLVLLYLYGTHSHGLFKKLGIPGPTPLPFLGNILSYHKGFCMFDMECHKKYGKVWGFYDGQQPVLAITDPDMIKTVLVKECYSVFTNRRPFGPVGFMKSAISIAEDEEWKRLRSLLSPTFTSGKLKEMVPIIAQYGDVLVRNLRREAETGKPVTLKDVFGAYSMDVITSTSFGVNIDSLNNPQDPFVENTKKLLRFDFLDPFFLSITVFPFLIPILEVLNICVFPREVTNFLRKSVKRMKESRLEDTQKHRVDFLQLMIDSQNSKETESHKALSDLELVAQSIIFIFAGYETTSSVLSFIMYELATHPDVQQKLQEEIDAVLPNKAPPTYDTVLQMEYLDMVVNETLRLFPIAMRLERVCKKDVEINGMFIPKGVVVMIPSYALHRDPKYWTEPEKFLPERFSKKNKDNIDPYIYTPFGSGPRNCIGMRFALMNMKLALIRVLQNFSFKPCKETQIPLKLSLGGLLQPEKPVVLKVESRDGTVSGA
Cytochrome P450 2C19, sequence (P33261 whole entry): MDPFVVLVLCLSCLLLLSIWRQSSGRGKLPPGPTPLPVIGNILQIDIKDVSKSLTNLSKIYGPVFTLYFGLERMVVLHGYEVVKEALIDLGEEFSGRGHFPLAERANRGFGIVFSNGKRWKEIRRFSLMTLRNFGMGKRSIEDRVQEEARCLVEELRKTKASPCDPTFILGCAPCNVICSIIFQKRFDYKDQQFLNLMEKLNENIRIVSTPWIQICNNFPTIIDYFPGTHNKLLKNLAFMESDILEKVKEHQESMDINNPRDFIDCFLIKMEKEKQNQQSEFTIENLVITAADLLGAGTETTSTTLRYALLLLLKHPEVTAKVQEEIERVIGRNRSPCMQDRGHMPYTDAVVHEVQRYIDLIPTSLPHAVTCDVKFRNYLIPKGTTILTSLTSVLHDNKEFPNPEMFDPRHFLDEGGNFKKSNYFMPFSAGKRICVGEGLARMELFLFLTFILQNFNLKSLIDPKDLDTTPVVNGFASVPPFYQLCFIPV
Cytochrome P450 2C9, sequence (P11712 whole entry): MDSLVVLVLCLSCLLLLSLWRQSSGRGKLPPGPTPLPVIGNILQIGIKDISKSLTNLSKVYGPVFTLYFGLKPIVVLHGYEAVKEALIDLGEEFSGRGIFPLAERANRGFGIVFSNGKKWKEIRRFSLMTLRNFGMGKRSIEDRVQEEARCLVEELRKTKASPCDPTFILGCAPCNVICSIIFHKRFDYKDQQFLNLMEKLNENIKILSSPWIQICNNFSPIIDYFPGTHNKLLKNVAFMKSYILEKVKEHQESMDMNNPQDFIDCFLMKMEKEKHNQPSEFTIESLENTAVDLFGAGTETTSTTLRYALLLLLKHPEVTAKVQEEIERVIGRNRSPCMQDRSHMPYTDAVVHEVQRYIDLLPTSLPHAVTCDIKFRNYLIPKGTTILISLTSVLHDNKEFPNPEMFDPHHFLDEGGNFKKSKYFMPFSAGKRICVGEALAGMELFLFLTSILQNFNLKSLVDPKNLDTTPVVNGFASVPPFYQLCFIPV

NC(=O)c1ccc(S(=O)(=O)N(CC(=O)O)c2ccc(OC(C(=O)O)c3ccccc3)c3ccccc23)cc1 (configuration not stated)
IC50 (Keap1/Nrf2): 2690 nM

Cc1cc(C)c(S(=O)(=O)N(CC(=O)O)c2ccc(OC(C(=O)O)c3ccc(F)cc3)c3ccccc23)c(C)c1 (configuration not stated)
IC50 (Keap1/Nrf2): 170 nM

Cc1cc(C)c(S(=O)(=O)N(CC(=O)O)c2ccc(OC(C(=O)O)c3ccc(OC(C)C)cc3)c3ccccc23)c(C)c1 (configuration not stated)
IC50 (Keap1/Nrf2): 500 nM

Cc1cc(C)c(S(=O)(=O)N(CC(=O)O)c2ccc(OC(C(=O)O)c3ccc(C(C)(C)C)cc3)c3ccccc23)c(C)c1 (configuration not stated)
IC50 (Keap1/Nrf2): 19000 nM

CC(=O)Nc1ccc(C(Oc2ccc(N(CC(=O)O)S(=O)(=O)c3c(C)cc(C)cc3C)c3ccccc23)C(=O)O)cc1 (configuration not stated)
IC50 (Keap1/Nrf2): 980 nM

CCOc1ccc(C(Oc2ccc(N(CC(=O)O)S(=O)(=O)c3c(C)cc(C)cc3C)c3ccccc23)C(=O)O)cc1 (configuration not stated)
IC50 (Keap1/Nrf2): 150 nM

O=C(O)CN(c1ccc(OC(C(=O)O)c2ccccc2)c2ccccc12)S(=O)(=O)c1ccccc1 (configuration not stated)
IC50 (Keap1/Nrf2): 17800 nM

O=C(O)CN(c1ccc(OC(C(=O)O)c2ccccc2)c2ccccc12)S(=O)(=O)c1cccc2ccccc12 (configuration not stated)
IC50 (Keap1/Nrf2): 780 nM

Cc1ccc(S(=O)(=O)N(CC(=O)O)c2ccc(OC(C(=O)O)c3ccccc3)c3ccccc23)cc1 (configuration not stated)
IC50 (Keap1/Nrf2): 2690 nM

O=C(O)CN(c1ccc(OC(C(=O)O)c2ccccc2)c2ccccc12)S(=O)(=O)c1ccc(OC(F)(F)F)cc1 (configuration not stated)
IC50 (Keap1/Nrf2): 5840 nM

C[C@@H]1C[C@H]2[C@@H]3CCC4=CC(=O)C=C[C@]4(C)[C@@]3(F)[C@@H](O)C[C@]2(C)[C@@]1(O)C(=O)CO
Activity (Mus musculus [1]): Active
Activity (Mus musculus [2]): Active
Activity (Mus musculus [3]): Active
Activity (Mus musculus [4]): Active

Cc1cc(C)c(S(=O)(=O)N(CC(=O)O)c2ccc(OC(C(=O)O)c3ccc(Br)cc3)c3ccccc23)c(C)c1 (configuration not stated)
IC50 (Keap1/Nrf2): 430 nM

O=C(O)CN(c1ccc(OC(C(=O)O)c2ccccc2)c2ccccc12)S(=O)(=O)c1ccc(Br)cc1 (configuration not stated)
IC50 (Keap1/Nrf2): 2970 nM

COc1ccc(C(Oc2ccc(N(CC(=O)O)S(=O)(=O)c3c(C)cc(C)cc3C)c3ccccc23)C(=O)O)cc1 (configuration not stated)
Vz/F [5]: 0.953 L/kg
Activity (Mus musculus [6]): Dose-dependent effect
Activity (RAW264.7 [7]): Active
t1/2 [8]: 1.72 h
IC50 (Cytochrome P450 2C19): > 10000 nM
Activity (Mus musculus [9]): Dose-dependent effect
Cmax [10]: 15100 ng/mL
Activity (RAW264.7 [11]): Dose-dependent effect
half-life at […] [12]: 10.5 h
AUC [13]: 2649 ng·h/mL
AUC(0-t) [14]: 2550 ng·h/mL
CLint at […] [15]: 1.57 µL/min/mg
Activity (Mus musculus [16]): Dose-dependent effect
IC50 (Cytochrome P450 2C9): > 10000 nM
IC50 (Cytochrome P450 1A2): > 10000 nM
IC50 (Cytochrome P450 3A4): > 10000 nM
Activity (RAW264.7 [17]): Active
Activity (RAW264.7 [18]): Active
Activity (Mus musculus [19]): Dose-dependent effect
inhibition (RAW264.7 [20]): Dose-dependent effect
CLhep predicted at […] [21]: 2.69 mL/min/kg
IC50 (Cytochrome P450 2D6): > 10000 nM

O=C(O)CN(c1ccc(OC(C(=O)O)c2ccccc2)c2ccccc12)S(=O)(=O)c1ccc(Cl)cc1 (configuration not stated)
IC50 (Keap1/Nrf2): 7640 nM

Cc1cc(C)c(S(=O)(=O)N(CC(=O)O)c2ccc(OC(C(=O)O)c3ccc(O)cc3)c3ccccc23)c(C)c1 (configuration not stated)
IC50 (Keap1/Nrf2): 160 nM

Cc1cc(C)c(S(=O)(=O)N(CC(=O)O)c2ccc(OC(C(=O)O)c3ccc(C(F)(F)F)cc3)c3ccccc23)c(C)c1 (configuration not stated)
IC50 (Keap1/Nrf2): 1190 nM

Cc1cc(C)c(S(=O)(=O)N(CC(=O)O)c2ccc(OC(C(=O)O)c3ccc(Cl)cc3)c3ccccc23)c(C)c1 (configuration not stated)
IC50 (Keap1/Nrf2): 190 nM
